Legend:
ENO2 [1] = target: T1, ENO2 (Homo sapiens, UniProt P09104); experiment: Ligand-induced thermal shift assay, lysates of D423 overexpressing ENO2; assay type: binding; settings: 1 μM inhibitor, cell lysates
Summary of the method: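 Lysate in 20 mM Tris-HCl, 1 mM EDTA, 1 mM β-mercaptoethanol (pH 7.4), homogenised, sonicated and cleared at 20,000 g for 10 min. Diluted 1:100 in enolase buffer (10 mM KCl, 5 mM MgSO4, 100 mM triethanolamine, pH 7.4). Treated with 1 μM test compound or vehicle, heated at 50–90 °C for 3 min, recentrifuged. ENO2 in supernatant immunoblotted; band intensity plotted versus temperature.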

Vinculin = target: T2, Vinculin (Homo sapiens, UniProt P18206); experiment: Thermal shift assay, internal control Vinculin; assay type: binding; settings: cell lysates
T2 sequence (P18206 1-1066 isoform P18206-2): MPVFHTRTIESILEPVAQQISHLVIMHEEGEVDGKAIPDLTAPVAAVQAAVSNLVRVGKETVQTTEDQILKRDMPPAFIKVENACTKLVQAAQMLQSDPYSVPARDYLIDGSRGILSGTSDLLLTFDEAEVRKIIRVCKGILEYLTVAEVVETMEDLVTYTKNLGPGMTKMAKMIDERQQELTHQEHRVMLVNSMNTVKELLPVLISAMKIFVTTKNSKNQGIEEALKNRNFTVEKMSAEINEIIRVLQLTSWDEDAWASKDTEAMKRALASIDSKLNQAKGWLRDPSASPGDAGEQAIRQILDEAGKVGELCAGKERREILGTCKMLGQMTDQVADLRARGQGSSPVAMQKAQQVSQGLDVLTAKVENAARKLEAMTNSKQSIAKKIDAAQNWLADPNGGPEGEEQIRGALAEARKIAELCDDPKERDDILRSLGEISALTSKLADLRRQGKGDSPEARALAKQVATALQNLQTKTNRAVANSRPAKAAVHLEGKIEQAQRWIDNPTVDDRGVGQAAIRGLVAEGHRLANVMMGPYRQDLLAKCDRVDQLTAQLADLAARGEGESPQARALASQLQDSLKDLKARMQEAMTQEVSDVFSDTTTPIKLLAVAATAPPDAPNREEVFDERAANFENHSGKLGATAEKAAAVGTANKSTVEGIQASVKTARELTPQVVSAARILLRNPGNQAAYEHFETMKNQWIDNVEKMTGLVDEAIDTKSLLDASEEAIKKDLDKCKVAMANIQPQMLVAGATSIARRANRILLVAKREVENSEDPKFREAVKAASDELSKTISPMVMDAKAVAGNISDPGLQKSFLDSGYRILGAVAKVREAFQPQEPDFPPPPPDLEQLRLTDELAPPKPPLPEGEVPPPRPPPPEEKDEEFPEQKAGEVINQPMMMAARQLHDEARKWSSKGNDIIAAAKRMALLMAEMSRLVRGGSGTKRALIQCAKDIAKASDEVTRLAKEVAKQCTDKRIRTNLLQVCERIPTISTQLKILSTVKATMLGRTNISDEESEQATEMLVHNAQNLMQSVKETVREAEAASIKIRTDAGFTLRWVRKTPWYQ
Summary of the method: (§1)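 Lysates of D423 glioma cells overexpressing ENO1 or ENO2 were made in 20 mM Tris-HCl, 1 mM EDTA, 1 mM β-mercaptoethanol, pH 7.4, homogenised, sonicated and cleared at 20,000 g for 10 min. They were diluted 1:100 in enolase assay buffer (10 mM KCl, 5 mM MgSO4, 100 mM triethanolamine, pH 7.4), given test compound or vehicle, and heated 3 min at 50–90 °C. After 20,000 g spin, supernatant was immunoblotted (anti-vinculin, anti-TPI, both 1:3000).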

[2] = system: Gli56 ENO1-deleted glioma cells; experiment: Proliferation; assay type: cell-based, human; settings: Supplementary Fig. 9
Summary of the method: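 Growth was followed by IncuCyte live-cell confluence imaging every 4 h. Initial seeding was 1.5 × 10^3 cells/well in 96-well plates, with duplicate replicates. Cells were cultured in DMEM with 10% FBS. ENO1-intact cell lines were used as comparators.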

Enolase 2 = Enolase 2 (Homo sapiens, UniProt P09104); experiment: Cellular thermal shift assay in intact D423 ENO2 glioma cells; assay type: cell-based; settings: 100 μM, without inhibitor ~65 °C
Chain of Enolase 2 (P09104 whole entry): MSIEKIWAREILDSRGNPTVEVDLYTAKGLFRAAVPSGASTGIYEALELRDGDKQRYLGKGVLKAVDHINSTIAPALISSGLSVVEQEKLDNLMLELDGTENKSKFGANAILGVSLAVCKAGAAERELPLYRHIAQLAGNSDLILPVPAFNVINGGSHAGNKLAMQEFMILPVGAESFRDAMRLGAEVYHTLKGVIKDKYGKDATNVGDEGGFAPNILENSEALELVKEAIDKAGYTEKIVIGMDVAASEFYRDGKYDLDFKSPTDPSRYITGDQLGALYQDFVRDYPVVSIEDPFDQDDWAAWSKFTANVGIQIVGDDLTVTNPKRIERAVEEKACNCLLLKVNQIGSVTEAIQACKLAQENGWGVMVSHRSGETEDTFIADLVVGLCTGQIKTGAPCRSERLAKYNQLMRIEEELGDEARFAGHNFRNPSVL
Summary of the method: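 D423 glioma cells overexpressing ENO2, grown in DMEM with 10% FBS, treated one day with 100 μM test compound or vehicle. Trypsinized, PBS-washed, resuspended in PBS at 0.5 × 10^6 cells/mL, heated on a 50–90 °C gradient. Lysed with twice the volume of 20 mM Tris-HCl, 1 mM EDTA, 1 mM β-mercaptoethanol pH 7.4, plus one dry-ice freeze-thaw. Soluble ENO2 followed by immunoblotting.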

[3] = system: D423 ENO1-deleted glioma cells; experiment: 13C-1 glucose isotope tracing; assay type: cell-based, human; settings: 10 μM; for conversion of 13C-1 glucose to 13C-3 glycerate: 72 hours
Summary of the method: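 Glucose-free DMEM supplemented with 10 mM 13C-1 glucose; test compound at 10 μM. Media extracted with 80% methanol at −80 °C, centrifuged, lyophilised, redissolved in D2O and analysed by proton-decoupled 13C NMR. Glycerate was read as the peak at 64 ppm, also expressed as a ratio to 13C-3 lactate. Isogenic ENO1-rescued D423 cells served as comparison.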

ENO2 [4] = target: T1, ENO2; experiment: Thermal shift assay, purified recombinant human ENO2; assay type: binding; settings: concentration not stated in the sentence (Supplementary Fig. 6: 1 µM or 25 µM)
Summary of the method: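 Diluted and treated with test compound or vehicle in enolase assay buffer (10 mM KCl, 5 mM MgSO4, 100 mM triethanolamine, pH 7.4). Heated 50–90 °C for 3 min, spun 20,000 g for 10 min, supernatant ENO2 immunoblotted.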

[5] = target: Triosephosphate isomerase (Homo sapiens, UniProt P60174); experiment: Thermal shift assay, internal control Triosephosphate isomerase; assay type: binding; settings: cell lysates
Chain of Triosephosphate isomerase (P60174 whole entry): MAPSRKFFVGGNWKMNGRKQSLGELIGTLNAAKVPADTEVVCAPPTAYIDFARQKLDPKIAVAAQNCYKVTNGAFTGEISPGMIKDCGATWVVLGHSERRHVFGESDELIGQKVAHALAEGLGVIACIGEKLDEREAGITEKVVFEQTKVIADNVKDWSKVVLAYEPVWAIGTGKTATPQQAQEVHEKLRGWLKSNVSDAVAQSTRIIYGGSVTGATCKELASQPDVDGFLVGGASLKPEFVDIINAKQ
Summary of the method: as §1

[6] = system: D423 ENO1-deleted glioma cells; experiment: Cell density; assay type: cell-based, human; settings: 72 hours
Summary of the method: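 Cells were seeded at 1 × 10^4 cells/well in 96-well plates and treated the next day. They were then held either under hypoxia (0.1% O2, 5% CO2) or normoxia for 72 h. Cells were fixed in 10% formalin and stained with crystal violet. Dye was extracted with 10% acetic acid and absorbance read at 595 nm.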

ENO1-intact glioma cells = experiment: Toxicity to ENO1-intact cells; assay type: cell-based, human; settings: 10 μM, four days
Staphylococcus = settings: cited from earlier work
Enolase [7] = experiment: Enolase enzymatic activity in vitro; assay type: biochemical
Enolase [8] = target: Enolase (Homo sapiens, UniProt P09104); experiment: Enolase enzymatic activity in vitro; assay type: biochemical
Chain of Enolase (Homo sapiens, UniProt P09104) (P09104 whole entry): as the sequence (P09104 whole entry) above

[9] = system: D423 ENO1-rescued glioma cells; experiment: Proliferation; assay type: cell-based, human
Summary of the method: (§2)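 Cells were seeded at 2 × 10^3 cells/well in 96-well plates and treated for 2 weeks across a concentration range. Medium was then refreshed, and Hoechst 33342 (total cells) plus YO-PRO-1 (apoptotic cells) were added at 1:1000 final dilution for 2 h at 37 °C. Wells were imaged and quantified by high-content imaging. Conditions were run in duplicate and expressed relative to vehicle.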

[10] = system: D423 ENO1-deleted glioma cells; experiment: Time course of ATP; assay type: cell-based, human
[11] = Configurational stability in aqueous solution; assay type: physicochemical
Salmonella = settings: cited from earlier work
E. coli = settings: cited from earlier work
[12] = system: D423 ENO1-deleted glioma cells; experiment: Mass spectrometric determination of 3-PGA and PEP; assay type: cell-based, human; settings: 10 μM and 25 μM, 72 hours
Summary of the method: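 D423 ENO1-deleted glioma cells and isogenic ENO1-rescued controls were grown in DMEM with 10% FBS. They were treated with vehicle, 10 μM or 25 μM test compound for 72 h. Polar metabolites were extracted with 80% methanol at −80°C and quantified by mass spectrometry to give the 3-PGA/PEP ratio. Each bar is an independently treated culture; comparisons used unpaired two-tailed t-tests with Bonferroni correction.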

[13] = system: D423 ENO1-deleted glioma cells; experiment: Proliferation; assay type: cell-based, human
Summary of the method: as §2

fungi = settings: cited from earlier work
[14] = 2 weeks, YO-PRO-1 positive cells

T1 sequence (P09104 whole entry): as above

O=C(CP(=O)(O)O)NO [PhAH, Phosphonoacetohydroxamate, reference compound]
shift in the thermal denaturation of ENO2 (ENO2 [1]): ~ 6 °C
effect on thermal stability of Vinculin (Vinculin): Neither PhAH nor SF2312 affected the thermal stability
toxicity against Gli56 versus ENO1-intact cell lines [2]: selective toxicity
shift of the thermal melting curve of ENO2 in intact glioma cells (Enolase 2): ~ 6 °C
conversion of 13C-1 glucose to 13C-3 glycerate [3]: to a lesser extent
stabilization of recombinant human ENO2 (shift of thermal denaturation curve) (ENO2 [4]): ~ 6 °C
effect on thermal stability of Triosephosphate isomerase [5]: Neither PhAH nor SF2312 affected the thermal stability
concentration at which potentiation of toxicity by hypoxia is evident ([6]; hypoxia vs normoxia): 200 µM

O=C1C(P(=O)(O)O)CC(O)N1O (stereo not drawn) [SF2312, (1,5-dihydroxy-2-oxopyrrolidin-3-yl)phosphonic acid]
shift in the thermal denaturation of ENO2 (ENO2 [1]): ~ 9.5 °C
melting temperature (Tm) of ENO2 (ENO2 [1]; without inhibitor ~63 °C): ~ 72.5 °C
toxicity (ENO1-intact glioma cells): non-toxic
effect on thermal stability of Vinculin (Vinculin): Neither PhAH nor SF2312 affected the thermal stability
toxicity against Gli56 versus ENO1-intact cell lines [2]: selective toxicity
antibiotic activity (Staphylococcus): strong activity
type of inhibitor (on/off rate) (Enolase [7]; order of addition of inhibitor and substrate): slow-on/slow-off inhibitor
kinetics with respect to substrate 2-PGA (Enolase [8]; ENO2, at IC50): non-competitive kinetics
kinetics with respect to substrate 2-PGA (Enolase [8]; ENO2, at higher concentrations of inhibitor): competitive kinetics
shift of the thermal melting curve of ENO2 in intact glioma cells (Enolase 2): ~ 15 °C
concentration inhibiting proliferation ([9]; 2 weeks treatment course, ectopically re-expressing ENO1): above 200 μM
concentration at which induction of cell death is seen [9, 14]: 400 µM
time after initiation of treatment at which declines in ATP occurred [10]: 8 h
conversion of 13C-1 glucose to 13C-3 glycerate [3]: dramatically increases
glucose consumption and lactate production in media ([3]; four days, 13C-1 glucose, D423 and Gli56 ENO1 deleted cells): profound inhibition of glucose consumption
stabilization of recombinant human ENO2 (shift of thermal denaturation curve) (ENO2 [4]): ~ 12 °C
stability of stereocenters [11]: both stereocenters underwent spontaneous epimerization
antibiotic activity (Salmonella): strong activity
antibiotic activity (E. coli): weak activity
effect on thermal stability of Triosephosphate isomerase [5]: Neither PhAH nor SF2312 affected the thermal stability
ratio of 3-PGA/PEP [12]: dramatic increase
concentration inhibiting proliferation ([13]; 2 weeks treatment course): low μM range
concentration at which induction of cell death starts [13, 14]: 12.5 µM
concentrations at which cells were essentially eradicated ([6]; hypoxia (0.1% O2)): > 6.25 µM
eradication of cells ([6]; normoxia, 100 μM inhibitor): no eradication was observed
antibiotic activity (fungi): no activity

O=C1C(P(=O)(O)O)CCN1O (stereo not drawn) [deoxy-SF2312, 1-hydroxy-2-oxopyrrolidin-3-ylphosphonic acid]
IC50 (Enolase [7]; read-out: IC50 as an enolase inhibitor): ~2 µM
kinetics with respect to substrate 2-PGA (Enolase [8]; ENO2 (Fig. 1d)): clear competitive kinetics

Source: PMC5110371 (Nature chemical biology, 2016)
